Measurements as given in paper PMC4956517 (Experimental hematology, 2016).
“Also recorded” adds a separate entry of the source.

Columns and labels:
[1] = biological target: T1, hEPOR-Fc construct (EPOR extracellular domain-IgFc) (Homo sapiens, UniProt P19235); assay: Surface plasmon resonance; assay type: binding; conditions: Biacore
T1 sequence (P19235 25-250 limits assumed): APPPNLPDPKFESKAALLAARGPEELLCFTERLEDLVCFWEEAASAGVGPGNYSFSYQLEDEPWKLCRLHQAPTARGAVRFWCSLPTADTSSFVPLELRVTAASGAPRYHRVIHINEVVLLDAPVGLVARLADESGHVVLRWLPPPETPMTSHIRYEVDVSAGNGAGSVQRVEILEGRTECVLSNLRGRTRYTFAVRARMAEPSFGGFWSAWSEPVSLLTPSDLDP

EPOR (UT7epo cells) = assay: Western blotting of EPOR forms in UT7epo cells; assay type: cell-based, human; conditions: versus rHu-EPO
Outline: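 UT7epo cells were cultured in test compound or rHu-EPO at varied, biologically matched doses. For extended time-courses, medium plus ligand was replaced daily. Western blots over the time-course were probed with rabbit monoclonal anti-hEPOR IC-c1.1, with anti-GAPDH as loading control.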

[2] = tested on: endogenous cell surface EPOR (UT7epo cells); assay: Flow cytometry of endogenous cell surface EPOR in UT7epo cells; assay type: cell-based, human; conditions: versus rHu-EPO at matched doses (1.5U/mL vs 2.1 nM, 2.0 U/mL vs 2.8nM); days 4 and 8; antibody EC-c38.5; median and mean fluorescence intensities, clear statistical significance; n=3
EPOR transcript = assay: Quantitative RT-PCR of EPOR transcript levels; assay type: cell-based, human; conditions: peginesatide vs rHu-EPO; data not shown
[3] = cited from earlier work

| Substance | stability of binding to the EPOR ([1]; ECD-EPOR-Fc immobilized at 675 RU and 225 RU) | EPOR residence time, ratio to that of rHu-EPO ([1]; estimated, greater than that of rHu-EPO, immobilized ECD-EPOR-Fc) | processing of the EPOR to lower molecular weight forms (EPOR (UT7epo cells); peginesatide as the EPOR ligand) | levels of full-length EPOR-68K receptor forms (EPOR (UT7epo cells); time-course, antibody IC-c1.1) | levels of lower molecular weight EPOR-36K form (EPOR (UT7epo cells); time-course, antibody IC-c1.1) | cell surface EPOR levels [2] | EPOR transcript levels (EPOR transcript) | allergenic side-effects ([3]; first-time recipients, ref Bennett, et al 2014) | anaphylactic reactions ([3]; ref Bennett, et al 2014) | TPO-reactive antibody formation ([3]; clinical trials, ref Basser 2002) |
| --- | --- | --- | --- | --- | --- | --- | --- | --- | --- | --- |
| peginesatide | uniquely highly stable binding to the EPOR | 17.1 fold | observed trends towards apparent lessened processing of the EPOR to lower molecular weight forms | elevated levels of full-length EPOR-68K receptor forms | no such increases were observed | notably elevated cell surface EPOR levels | no differential effects | can also somehow stimulate allergenic reactivity; also recorded: allergenic side-effects in certain first-time recipients | rare fatal anaphylaxis; also recorded: severe anaphylactic reactions infrequently experienced |  |
| rHu-TPO: Thrombopoietin (TPO); effective in stimulating megakaryocyte and platelet production |  |  |  |  |  |  |  |  |  | induce TPO- reactive antibody formation |
